Results taken from ChEMBL document CHEMBL1629604, “Targeting type III secretion in Yersinia pestis” (Antimicrob Agents Chemother, 2009).
Activity calls are given as the source filed them. No cut-off for these calls is given here.

Columns and labels:
Yersinia pestis [1] = test: (§1) Inhibition of T3SS-mediated YopM secretion in Yersinia pestis JG401 after 2 hrs by Western blotting
HeLa [2] = test: Inhibition pCD1 positive Yersinia pestis JG153 T3SS-mediated morphological changes in human HeLa cells after 3 hrs; type: cell-based
Yersinia pestis [3] = test: (§2) Inhibition of T3SS-mediated YopH secretion in Yersinia pestis JG401 after 2 hrs by Western blotting
Yersinia pestis [4] = test: Inhibition of T3SS-mediated YopD secretion in Yersinia pestis JG401 at up to 60 uM after 2 hrs by Western blotting
Yersinia pestis [5] = test: Inhibition of T3SS-mediated YopD secretion in Yersinia pestis JG401 at 15 uM after 2 hrs by Western blotting
Yersinia pestis [6] = test: (§3) Inhibition of T3SS-mediated YopD secretion in Yersinia pestis JG401 after 2 hrs by Western blotting
Yersinia pestis [7] = test: Inhibition of T3SS-mediated YopM secretion in Yersinia pestis JG401 t up to 60 uM after 2 hrs by Western blotting
Yersinia pestis [8] = test: Inhibition of translocation of YopE::Bla fusion from pMM85 expressing Yersinia pestis JG153 to human HeLa cells at 80 uM after 3 hrs by fluorescence microscopic analysis; type: functional, organism-based
Escherichia coli = test: Inhibition of T3SS-mediated Tir secretion in enteropathogenic Escherichia coli KC14 harboring pKC17 at after 2 hrs by Western blotting
Yersinia pestis [9] = test: Toxicity in Yersinia pestis JG153 assessed as growth inhibition at 60 uM measured 6 mins intervals for 24 hrs; type: organism-based
HeLa [10] = test: Cytotoxicity against human HeLa cells assessed as cell rounding up to 60 uM after 3 hrs; type: cell-based
Procedure, shortened: (§4)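 HeLa monolayers seeded 1 day before at 1×10^5 cells/well in DMEM with 3% heat-inactivated FBS. Compound applied, cells incubated 37°C for 3 h. Monolayer disruption scored by microscopy as rounding and as percentage of cells detached from the plate.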

HeLa [11] = test: Cytotoxicity against human HeLa cells assessed as cell detachment up to 60 uM after 3 hrs; type: cell-based; procedure, shortened: as §4
HeLa [12] = test: Cytotoxicity against human HeLa cells assessed as LDH release up to 60 uM after 3 hrs; type: cell-based
Procedure, shortened: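 HeLa cells seeded 1 day before in DMEM with 3% heat-inactivated FBS, then exposed to compound up to 60 μM at 37°C for 2–3 h. LDH in supernatant measured by kit. 0.1% Triton X-100 lysis gave the maximum and untreated cells the baseline; % cytotoxicity was calculated relative to both. Mean of three independent assays.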

Yersinia pestis [13] = test: Inhibition of translocation of YopE::Bla fusion from pMM85 expressing Yersinia pestis JG153 to human HeLa cells at 40 uM after 3 hrs by fluorescence microscopic analysis; type: functional
[14] = as §1
[15] = as §2
[16] = as §3

In the case of O=C(Nc1cccc(C2=NCCN2)c1)Nc1cccc(C2=NCCN2)c1, the inhibition (Yersinia pestis [1]) is reported as “Dose-dependent effect”, the inhibition (HeLa [2]) is reported as “Dose-dependent effect” and the inhibition (Yersinia pestis [3]) is reported as “Dose-dependent effect”. The inhibition (Yersinia pestis [4]) was “inactive”, the inhibition (Yersinia pestis [5]) was 50% and the inhibition (Yersinia pestis [6]) was “Dose-dependent effect”. For the same molecule, the inhibition (Yersinia pestis [7]) was “inactive”, the inhibition (Yersinia pestis [8]) was “Active” and the inhibition (Escherichia coli; concentration not given here) was 81%.
For Cc1ccc(-c2nn(-c3ccccc3)cc2C2CC(c3cccs3)=NN2C(=O)CCCC(=O)O)cc1 (stereo unspecified), the inhibition (Yersinia pestis [1]) was “Dose-dependent effect”, the inhibition (HeLa [2]) was “Dose-dependent effect” and the inhibition (Yersinia pestis [3]) was “Dose-dependent effect”. For the same molecule, the inhibition (Yersinia pestis [6]) was “Dose-dependent effect”, the Activity (Yersinia pestis [9]) was “Non-toxic” and the Activity (HeLa [10]) was “Non-toxic”. For the same molecule, the Activity (HeLa [11]) was “Non-toxic”, the Activity (HeLa [12]) was “Non-toxic” and the inhibition (Yersinia pestis [8]) was “inactive”. The INCC50 (Escherichia coli) was “inactive”.
With O=C(Nc1cccc(C2=NCCN2)c1)Nc1cccc(C2=NCCN2)c1 [IMIDOCARB] the Activity (Yersinia pestis [9]) was “Non-toxic”, the Activity (HeLa [10]) was “Non-toxic” and the Activity (HeLa [11]) was “Non-toxic”. The Activity (HeLa [12]) was “Non-toxic”.
For O=C(N/N=C/c1cc(Br)cc(Br)c1O)c1ccc([N+](=O)[O-])cc1, the Activity (Yersinia pestis [9]) was “Toxic”.
In the case of Cc1ccc(CSc2nc(C(=O)O)ccc2C#N)cc1, the inhibition (Yersinia pestis [1]) is reported as “Dose-dependent effect”, the inhibition (HeLa [2]) is reported as “Dose-dependent effect” and the inhibition (Yersinia pestis [3]) is reported as “Dose-dependent effect”. The inhibition (Yersinia pestis [6]) was “Dose-dependent effect”, the Activity (Yersinia pestis [9]) was “Non-toxic” and the Activity (HeLa [10]) was “Non-toxic”. For the same molecule, the Activity (HeLa [11]) was “Non-toxic”, the Activity (HeLa [12]) was “Non-toxic” and the inhibition (Yersinia pestis [8]) was “inactive”. It also gave an inhibition (Escherichia coli; concentration not given here) of 96%.
Work on O=C(Nc1cccc(C2=NCCN2)c1)Nc1cccc(C2=NCCN2)c1 [IMIDOCARB DIPROPIONATE] yielded an inhibition at 40 µM (Yersinia pestis [13]) of 50%.
In the case of Cc1cc(O)ccc1Sc1ccc(O)cc1C, the IC50 [14] is reported as 10 µM, the inhibition (Yersinia pestis [1]) is reported as “Dose-dependent effect” and the IC50 [15] is reported as 10 µM. The inhibition (Yersinia pestis [3]) was “Dose-dependent effect”, the IC50 [16] was 10 µM and the inhibition (Yersinia pestis [6]) was “Dose-dependent effect”. For the same molecule, the Activity (Yersinia pestis [9]) was “Non-toxic”, the Activity (HeLa [10]) was “Toxic” and the Activity (HeLa [11]) was “Toxic”. The Activity (HeLa [12]) was “Toxic” and the inhibition (Escherichia coli) was “inactive”.
